Compounds with a hit are over-represented: about 2.2% of the library has one in this group of screens.
ERAP1 inh: human ERAP1 aminopeptidase inhibitors, primary screen, biochemical, single point, plate reader; recombinant ERAP1, Leu-AMC fluorescence, 60 min; inhibition, % at 10.7 µM; 0.15% of 340,000 active;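 active means mean replicate inhibition of at least 30%, or all replicates individually reaching that 30% level; inactive means mean below 30% and not every replicate reaching it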;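 further: 0% = neutral control wells and 100% = L-leucinethiol positive control wells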
SIRT5 inh: SIRT5 desuccinylase inhibitors, primary screen, biochemical, fluorescence imaging, single point, set 5; NAD-dependent protein deacylase sirtuin-5, mitochondrial (Homo sapiens), Q9NXA8; Purified SirT5, succinyl-peptide AMC, trypsin-coupled fluorescence; inhibition, % at 15 µM; 1.1% of 330,000 active; in the data active means inhibition above about 15%
Target sequence (Q9NXA8 whole entry, looked up): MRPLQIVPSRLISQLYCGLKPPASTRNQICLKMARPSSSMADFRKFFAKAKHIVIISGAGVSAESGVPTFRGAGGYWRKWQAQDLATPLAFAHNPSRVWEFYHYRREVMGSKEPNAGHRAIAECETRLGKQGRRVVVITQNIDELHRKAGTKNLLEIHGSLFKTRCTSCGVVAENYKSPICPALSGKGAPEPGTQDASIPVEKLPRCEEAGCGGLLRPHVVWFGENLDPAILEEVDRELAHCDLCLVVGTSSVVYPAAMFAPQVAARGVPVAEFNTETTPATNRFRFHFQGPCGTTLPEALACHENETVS
PGC1a acetyl inh: inhibitors of PGC1a acetylation signal, primary screen, cell-based, U2OS, AlphaScreen, inhibitor mode | AlphaScreen anti-acetyl-lysine; with virally co-expressed GCN5 acetyltransferase | inhibition, % at 15.6 µM | 0.17% of 350,000 active | AID 651687, 2012;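 active means every replicate shows inhibition of at least 40%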;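 further: 0% = neutral control wells and 100% = positive control wells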
FGF22 binding-1: binders of human FGF22 protein, primary screen, FGF22 synaptogenesis inhibitor project, biophysical, thermal shift, single point; recombinant FGF22 thermal shift, SYPRO orange fluorescence; percent of sucrose octasulfate shift, DMSO zero; activity (Tm shift, normalised), % at 9.99 µM; 1.5% of 340,000 active;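 active means mean Tm shift, scaled 0 neutral to 100 positive control, at about 1.3% or above, every replicate too, limit read from the data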
Target sequence (Q9HCT0 whole entry, looked up): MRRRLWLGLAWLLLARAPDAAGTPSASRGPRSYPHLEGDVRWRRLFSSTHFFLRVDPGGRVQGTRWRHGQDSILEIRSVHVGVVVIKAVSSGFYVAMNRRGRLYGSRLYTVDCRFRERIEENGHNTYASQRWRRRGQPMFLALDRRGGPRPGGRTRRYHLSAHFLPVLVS
FN deposit inh: inhibitors of fibronectin matrix deposition, primary screen, AH1F cells, Alexa488-fibronectin fluorescence, plate reader; inhibition, % at 12.6 µM; AID 743247, 2014; 0.086% of 350,000 active; AH1F fibroblasts, overnight;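 active means mean inhibition across replicates of 30% or more, regardless of how many single replicates reach that level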;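 further: positive control wells lacked labelled fibronectin entirely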
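Measured by – fluorescence 485/525 nm · System – AH1F fibroblast monolayer, labelled fibronectin deposition · Amount – 10000 cells per well · Buffer or medium – serum-reduced DMEM (2% serum) · Doses – single dose, pinned · Also added – fluorescent fibronectin at 24 nM final · Schedule – 1 h cell attachment, overnight exposure to compound and label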
FGF22 binding-2: binders of human FGF22 protein, dose response, FGF22 synaptogenesis inhibitor project, biophysical, thermal shift, cherry-pick retest; shares compounds with FGF22 binding-1; recombinant FGF22 thermal shift, SYPRO orange fluorescence; thermal shift activity, °C (ΔTm) at 38 µM; 2% of 1,000 active; AID 720646, 2013;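 active means fitted rise in melting shift crosses a set limit at or below the top valid dose tested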
FGF22 TSA: binders of human FGF22 protein, dose response, FGF22 synaptogenesis inhibitor project, biophysical, thermal shift, dry powder; 50 tested, under 10 active; Thermal shift assay, SYPRO orange, melting temperature shift; Tm shift (activity), % at 38 µM; shares compounds with FGF22 binding-1;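 active means compounds whose fitted dose curve of melting temperature shift rises past a set threshold within the tested doses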
SYPRO no-protein: compound-only thermal shift signal without protein, dose response, artefact control for FGF22 binder project, biochemical, cherry-picked samples, RT-PCR instrument; 2% of 1,000 active; AC50, µM (highest dose often 38 µM); compound-only SYPRO orange thermal shift counter-screen, no protein; shares compounds with FGF22 binding-1;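 active means rising signal whose fitted curve reaches the 0.54 level within the top valid dose, showing a melting point, actives reach about 13 µM in these data; inactive means the rest, including activity in the opposite direction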; further: value is where the raw curve crosses a fixed level and not half-maximal
The depositor's hits bear a star; i = inactive; . = not tested or not shown; [ ] = dose if it differs, or a comment.

SMILES	ERAP1 inh	SIRT5 inh	PGC1a acetyl inh	FGF22 binding-1	FN deposit inh	FGF22 binding-2	SYPRO no-protein	others
C[C@@H]1CN([C@@H](C)CO)C(=O)CCCn2nncc2CO[C@H]1CN(C)Cc1ccccc1C(=O)O	-6	4	6	1.3*	4	-0.096[42 µM]	i
CC(=O)Nc1ccc(S(=O)(=O)Nc2ccn(Cc3ccccc3Cl)n2)cc1	3	-1	.	2.1*	.	0.1	i
CC(C)C(c1nnnn1CCc1ccccc1)N1CCSCC1 (stereo not given)	0	-2	.	3.1*	7	0.032	i
COc1ccc(CN(C)C[C@@H]2OCCCC[C@@H](C)Oc3ccc(NC(=O)Nc4c(C)noc4C)cc3C(=O)N([C@H](C)CO)C[C@H]2C)cc1	-1	-3	9	1	.	.	.
C[C@H]1CN([C@@H](C)CO)S(=O)(=O)c2ccc(C#CC3CCCCC3)cc2O[C@@H]1CN(C)C	-7	4	7	1.3*	-10	0.14[42 µM]	i
COC(=O)c1ccc(NC(=O)CSc2nnc(C)n2CC2CCCO2)cc1 (stereo not given)	-3	-1	.	0	6	.	.
O=S1(=O)N=C(N(Cc2cccs2)c2ccc(O)cc2)c2ccccc21	5	1	-5	1.4*	.	.	i	FGF22 TSA=0
O=C(N/N=C/c1c[nH]c2ccccc12)c1ccncc1	-1	4	.	0	1	.	.
C[C@@H]1CN([C@H](C)CO)C(=O)Cc2cc(NS(=O)(=O)c3ccc(F)cc3)ccc2O[C@H]1CN(C)S(=O)(=O)c1ccccc1	-1	5	-2	0	.	.	.
CCNC(=O)C1(C)CCCN(C(=O)C2(c3ccc(Cl)cc3)CCCC2)C1 (stereo not given)	1	.	-6	1.6*	-4	0.037	i
COc1ccc(NS(=O)(=O)c2ccc(NC(=S)NCC3CCCO3)cc2)cc1 (stereo not given)	-2	-1	0	0	.	.	.
Cc1cccc(NC(=O)C2CC(=O)n3ncnc3N2)c1 (stereo not given)	.	79*	7	0	-2	.	.
O=C(c1ccc(F)cc1)N1CC(=O)N2[C@H](CO)[C@H](c3ccc(-c4cccnc4)cc3)[C@H]2C1	0	-3	6	0	.	.	.
C[C@@H]1CN([C@H](C)CO)C(=O)c2cc(NC(=O)Cc3cn(C)c4ccccc34)ccc2O[C@@H]1CN(C)S(=O)(=O)c1ccccc1	-1	-1	8	25*	.	0.16	i
CO[C@@H]1CN(C)C(=O)c2ccc(NS(=O)(=O)c3ccc(F)cc3)cc2OC[C@@H](C)N(C)C[C@H]1C	2	.	-2	206*	-10	-0.009	i
O=C(Nc1ccc(Cl)cc1)N1C[C@@H]2[C@H](c3ccccc31)[C@H](CO)N2C(=O)C1CC1	-3	-1	-1	3.4*	.	0.09	i
C[C@H]1CN([C@@H](C)CO)C(=O)c2cccc(NC(=O)Nc3ccc4c(c3)OCO4)c2O[C@@H]1CN(C)S(=O)(=O)c1cn(C)cn1	1	-1	-3	0	3	.	.
C[C@@H]1CCCCO[C@H](CN(C)S(=O)(=O)c2ccc(F)cc2)[C@@H](C)CN([C@H](C)CO)C(=O)c2cc(NC(=O)c3ccncc3)ccc2O1	1	6	1	0	2	.	.
COc1ccc(-c2nc3ccc([N+](=O)[O-])cc3[nH]2)cc1	0	0	.	2.6*	-4	0.11	i
Cc1ccc(NC(=O)CN(C)C(C)C(=O)Nc2ccc(S(=O)(=O)N3CCCC3)cc2)cc1 (stereo not given)	3	8	.	13*	-1	0.009	i
C[C@H]1CN([C@@H](C)CO)C(=O)c2cc(NC(=O)Cn3cnnn3)ccc2O[C@H]1CN(C)Cc1ccccc1	2	-3	.	0	.	.	.
Cc1ccc(NC(=O)COC(=O)Cn2cnc3c2c(=O)n(C)c(=O)n3C)cc1F	2	-1	-14	30*	.	0.15	i
CCn1c(CCc2ccccc2)n[nH]c1=S	2	.	0	0	.	.	.
C[C@@H]1CN([C@H](C)CO)C(=O)Cc2cc(N(C)C)ccc2O[C@@H]1CN(C)Cc1ccc(Cl)c(Cl)c1	1	3	-46	40*	.	.	i
CCCNC(=O)N1C[C@@H](C)[C@H](OC)CN(C)C(=O)c2ccc(NC(=O)CC)cc2OC[C@H]1C	-1	-1	11	0	-2	.	.
SMILES	ERAP1 inh	SIRT5 inh	PGC1a acetyl inh	FGF22 binding-1	FN deposit inh	FGF22 binding-2	SYPRO no-protein	others
CCC(=O)N1CC2(CCN(Cc3nccs3)CC2)c2c(n(C)c3cc(OC)ccc23)[C@@H]1CO	1	.	7	1.3*	.	0.14	i
O=C(Nc1cccc(F)c1)N[C@H]1CC[C@@H](CCn2cc(Cc3ccccc3)nn2)O[C@@H]1CO	-2	3	-11	0	.	.	.
Oc1cc(O)cc(C=Cc2ccc(O)c(O)c2)c1	31*	.	.	2.0*	-6	0.073	i
Cc1ccc(OCCCC(=O)Nc2ccc(S(=O)(=O)N3CCOCC3)cc2)cc1	0	3	-1	2.5*	-4	-0.17	i	FGF22 TSA=0
COc1ccc(S(=O)(=O)Nc2cc3c4c(c2)CCN4C(=O)CC3)cc1OC	2	-8	-3	12*	0	-0.008	i
O=[N+]([O-])c1cccc(S(=O)(=O)Nc2ccc(-c3ccc(N4CCOCC4)nn3)cc2)c1	1	-5	.	2.5*	-12	-0.022	i
O=C(CN1CCN(S(=O)(=O)c2ccccc2)CC1)Nc1ccc(N2CCOCC2)cc1	.	.	.	.	0	.	.
COc1ccc2c3c(n(C)c2c1)[C@H](CO)N(C(=O)c1ccccc1)CC31CCN(CC2CC2)CC1	-2	.	6	0	.	.	.
CC(C)C#Cc1ccc2c(c1)O[C@H](CN(C)Cc1ccccc1)[C@@H](C)CN([C@H](C)CO)S2(=O)=O	5	1	-8	0	-13	.	.
Cc1nc2ccc(C(=O)N/N=C/c3ccccc3O)cc2[nH]1	2	1	4	1.5*	2	0.001	i
COCc1cn(CC[C@@H]2CC[C@H](NC(=O)Nc3ccc(C(F)(F)F)cc3)[C@H](CO)O2)nn1	0	-2	1	0	7	.	.
C[C@H](CO)N1C[C@H](C)[C@H](CN(C)C(=O)Cc2ccccc2)OCCCC[C@H](C)Oc2ccc(NS(=O)(=O)c3cn(C)cn3)cc2C1=O	0	-3	-2	0	.	.	.
CC(=O)Nc1ccc(/C(C)=N/Nc2nc(Nc3ccccc3)nc(N3CCOCC3)n2)cc1	-2	-2	6	1.6*	-2	0.029	i
COCC(=O)N(C)C[C@@H]1Oc2cc(C#Cc3ccccc3)ccc2S(=O)(=O)N([C@@H](C)CO)C[C@H]1C	4	0	-1	1.6*	-6	0.027[42 µM]	i
CO[C@@H]1CC[C@@H]2CCN(C)C(=O)[C@H](C)[C@H](OC)CN(C)C(=O)c3cc(C#N)ccc3OC[C@@H]1O2	0	0	-2	0	-3	.	.
CSc1c(-c2ccccc2)nc2ccccc2c1C(=O)O	.	.	6	.	-17	.	.

Compound activity from PubChem BioAssay.
